Reference: ChEMBL document CHEMBL4706621, “An attempt to chemically state the cross-talk between monomers of COX homodimers by double/hybrid inhibitors mofezolac-spacer-mofezolac and mofezolac-spacer-arachidonic acid” (Eur J Med Chem, 2021)

What was measured:
[1] = target: T1, Prostaglandin G/H synthase 1 (Ovis aries, UniProt P05979); assay: Inhibition of ovine COX-1 assessed as peroxidase activity using arachidonic acid as substrate by colorimetric method
T1 sequence (P05979 whole entry): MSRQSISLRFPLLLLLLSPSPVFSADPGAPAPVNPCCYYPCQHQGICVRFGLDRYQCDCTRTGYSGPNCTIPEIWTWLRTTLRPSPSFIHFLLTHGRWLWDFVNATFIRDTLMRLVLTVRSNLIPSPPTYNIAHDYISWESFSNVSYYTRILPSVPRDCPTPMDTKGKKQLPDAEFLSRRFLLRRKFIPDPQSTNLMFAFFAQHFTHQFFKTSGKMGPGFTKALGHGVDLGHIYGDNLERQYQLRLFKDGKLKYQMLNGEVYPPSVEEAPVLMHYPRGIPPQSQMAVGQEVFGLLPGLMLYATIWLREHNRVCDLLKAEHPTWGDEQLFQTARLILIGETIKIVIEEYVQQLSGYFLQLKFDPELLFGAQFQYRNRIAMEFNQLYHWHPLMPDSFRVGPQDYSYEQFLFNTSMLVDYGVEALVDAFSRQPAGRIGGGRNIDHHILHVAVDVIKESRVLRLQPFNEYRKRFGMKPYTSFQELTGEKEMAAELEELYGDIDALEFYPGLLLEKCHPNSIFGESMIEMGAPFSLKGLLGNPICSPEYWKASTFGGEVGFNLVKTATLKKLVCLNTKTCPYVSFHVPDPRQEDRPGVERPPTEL
Method in brief: (§1)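 Colorimetric COX inhibitor screening kit measuring cyclooxygenase peroxidase activity on arachidonic acid substrate, read as oxidized TMPD at 590 nm. Compound stocks are made in DMSO. IC50 is the mean of at least three independent measurements. Percent inhibition is taken at the highest final inhibitor concentration, 50 µM.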

[2] = target: T2, Prostaglandin G/H synthase 1 (Ovis aries) (UniProt P05979); assay: Inhibition of ovine COX-1 assessed as peroxidase activity using arachidonic acid as substrate at 50 uM by colorimetric method; method in brief: as §1
T2 sequence (whole entry): T1 sequence (P05979 whole entry)

[3] = target: T3, Prostaglandin G/H synthase 2 (Homo sapiens, UniProt P35354); assay: Inhibition of human COX-2 assessed as peroxidase activity using arachidonic acid as substrate by colorimetric method; method in brief: as §1
T3 sequence (P35354 whole entry): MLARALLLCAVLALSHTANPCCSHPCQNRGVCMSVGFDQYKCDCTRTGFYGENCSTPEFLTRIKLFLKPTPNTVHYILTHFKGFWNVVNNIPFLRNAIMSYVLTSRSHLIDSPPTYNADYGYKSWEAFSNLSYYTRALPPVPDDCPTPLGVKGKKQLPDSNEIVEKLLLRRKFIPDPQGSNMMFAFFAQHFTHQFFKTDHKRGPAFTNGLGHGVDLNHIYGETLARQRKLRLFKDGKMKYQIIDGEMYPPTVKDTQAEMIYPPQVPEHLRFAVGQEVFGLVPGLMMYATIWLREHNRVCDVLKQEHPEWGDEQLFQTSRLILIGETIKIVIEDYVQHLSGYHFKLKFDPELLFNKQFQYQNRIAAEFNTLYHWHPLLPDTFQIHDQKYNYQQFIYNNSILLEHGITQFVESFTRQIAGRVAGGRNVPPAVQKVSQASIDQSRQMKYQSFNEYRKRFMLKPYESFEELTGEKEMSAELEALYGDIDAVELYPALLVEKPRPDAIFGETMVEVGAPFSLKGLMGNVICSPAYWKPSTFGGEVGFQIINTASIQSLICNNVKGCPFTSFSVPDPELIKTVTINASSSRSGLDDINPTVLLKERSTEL

[4] = target: T4, Prostaglandin G/H synthase 2 (Homo sapiens) (UniProt P35354); assay: Inhibition of human COX-2 assessed as peroxidase activity using arachidonic acid as substrate at 50 uM by colorimetric method; method in brief: as §1
T4 sequence (whole entry): T3 sequence (P35354 whole entry)

[5] = Selectivity index, ratio of IC50 for human COX-2 to IC50 for ovine COX-1
Method in brief: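 Selectivity index is calculated as COX-2 IC50 divided by COX-1 IC50, each taken from the colorimetric TMPD peroxidase assay with arachidonic acid substrate.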

Plasma [6] = assay: Antiplatelet activity in human platelet-rich plasma assessed as inhibition of arachidonic acid-induced platelet aggregation by turbidimetric method; format: functional
Method in brief: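 Platelet-rich and platelet-poor plasma prepared from human whole blood (n=3) by differential centrifugation. Compounds pre-incubated in PRP for 2 min, then aggregation is induced with 500 µM arachidonic acid and followed turbidimetrically in an aggregometer. IC50 is determined from several concentrations, in triplicate. Acetylsalicylic acid is the positive control; 1% DMSO vehicle is the negative control.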

Plasma [7] = assay: Anticoagulant activity in human plasma assessed as activated partial thromboplastin time at 100 uM; format: functional
Method in brief: (§2)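 Human platelet-poor plasma from whole blood (n=3) by differential centrifugation, run on a coagulation analyzer. Compounds at 100 µM incubated with plasma 15 min at room temperature, then 2 min at 37 °C. For aPTT, cephalin is added for 2 min and clotting is started with 0.025 M CaCl2. For PT, PBS is added for 3 min and clotting is started with calcium thromboplastin. Clotting time is read in seconds at 37 °C. Negative control is 1% DMSO; positive control is 100 µM rivaroxaban.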

Plasma [8] = assay: Anticoagulant activity in human plasma assessed as prothrombin time at 100 uM; format: functional; method in brief: as §2
[9] = Hemolytic activity against human erythrocytes assessed as hemolysis incubated for 3 hrs by spectrophotometric analysis relative to control; format: ADME, cell-based, Erythrocyte; conditions: read-out: Activity
Method in brief: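 Citrated human blood (n=3) centrifuged at 2500 rpm for 15 min. The erythrocyte pellet is washed three times and resuspended in PBS pH 7.4. Compounds are incubated with the erythrocytes for 3 h at 37 °C. After centrifugation, released hemoglobin is read at 540 nm. Controls are 1% DMSO (negative) and 1% Triton X-100 (positive). Below 10% counts as non-hemolytic.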

Vero [10] = assay: Cytotoxicity against African green monkey Vero cells at 10 uM measured after 48 hrs by MTT assay relative to control; format: cell-based; conditions: chlorocebus sabaeus
Method in brief: (§3)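 Vero cells grown at 37 °C in 5% CO2 in medium with 10% inactivated FBS. Cells seeded at 3.2×10^4 per well and grown 24 h, then exposed to compounds for 48 h (n = 4). Control is DMEM with 10% FBS and 1% DMSO. MTT (2.5 mg/mL solution) is added for 3 h, formazan is dissolved in DMSO and absorbance is read at 570 nm. Viability is given as % of untreated cells, mean ± SD.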

Vero [11] = assay: Cytotoxicity against African green monkey Vero cells at 100 uM measured after 48 hrs by MTT assay relative to control; format: cell-based; conditions: chlorocebus sabaeus; method in brief: as §3
[12] = Genotoxicity in Salmonella typhimurium TA97 at 10 to 500 uM by AMES test; format: toxicity; conditions: salmonella enterica subsp. enterica serovar typhimurium, dose 10-500 µM
Method in brief: (§4)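 Ames reverse mutation to histidine prototrophy using S. typhimurium TA97, TA98, TA100 and TA102. Compounds are dissolved in DMSO and tested at 10, 100 and 500 µM.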

[13] = Genotoxicity in Salmonella typhimurium TA98 at 10 to 500 uM by AMES test; format: toxicity; conditions: salmonella enterica subsp. enterica serovar typhimurium, dose 10-500 µM; method in brief: as §4
[14] = Genotoxicity in Salmonella typhimurium TA100 at 10 to 500 uM by AMES test; format: toxicity; conditions: salmonella enterica subsp. enterica serovar typhimurium, dose 10-500 µM; method in brief: as §4
[15] = Genotoxicity in Salmonella typhimurium TA102 at 10 to 500 uM by AMES test; format: toxicity; conditions: salmonella enterica subsp. enterica serovar typhimurium, dose 10-500 µM; method in brief: as §4
[16] = Mutagenicity in Escherichia coli PQ35 at 10 to 500 uM by SOS-chromotest; format: toxicity; conditions: dose 10-500 µM
Method in brief: (§5)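 SOS chromotest spot assay with E. coli PQ35 and PQ37. An overnight culture is diluted in LB and grown at 37 °C to 2×10^8 bacteria/mL. Then 0.1 mL is mixed in top agar and poured on M63 plates. 10 µL of compound in DMSO (10, 100 or 500 µM) is spotted centrally and plates are incubated overnight at 37 °C. A blue ring around the inhibition zone indicates genotoxicity. Run in triplicate with 4-NQO as positive control.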

[17] = Mutagenicity in Escherichia coli PQ37 at 10 to 500 uM by SOS-chromotest; format: toxicity; conditions: dose 10-500 µM; method in brief: as §5

SMILES	IC50 [1] [nM]	inhibition [2] [%]	IC50 [3] [nM]	inhibition [4] [%]	Ratio IC50 [5]	IC50 (Plasma [6]) [nM]	APTT (Plasma [7]) [s]	PT (Plasma [8]) [s]	hemolysis at 3 h [9] [%]	Activity (Vero [10]) [%]	Activity (Vero [11]) [%]	Activity [12]	Activity [13]	Activity [14]	Activity [15]	Activity [16]	Activity [17]
COc1ccc(-c2noc(CC(=O)NCCNC(=O)Cc3onc(-c4ccc(OC)cc4)c3-c3ccc(OC)cc3)c2-c2ccc(OC)cc2)cc1	13	75	120	45	9												
COc1ccc(-c2noc(CC(=O)O)c2-c2ccc(OC)cc2)cc1 [MOFEZOLAC]						450	50.8	14.2	0	97	91	Non-Toxic	Non-Toxic	Non-Toxic	Non-Toxic	Non-Toxic	Non-Toxic
COc1ccc(-c2noc(CC(=O)Nc3ccc(-c4ccc(N)cc4)cc3)c2-c2ccc(OC)cc2)cc1	75	85	300	71	4												
CC(=O)Oc1ccccc1C(=O)O [ASPIRIN]						1110	50.3	14.6	0	100	95	Non-Toxic	Non-Toxic	Non-Toxic	Non-Toxic	Non-Toxic	Non-Toxic
COc1ccc(-c2noc(CC(=O)Nc3ccc(-c4ccc(NC(=O)Cc5onc(-c6ccc(OC)cc6)c5-c5ccc(OC)cc5)cc4)cc3)c2-c2ccc(OC)cc2)cc1	80	73	> 50000		> 625	440	46.5	15.1	0	100	92	Non-Toxic	Non-Toxic	Non-Toxic	Non-Toxic	Non-Toxic	Non-Toxic
COc1ccc(-c2noc(CC(=O)NCCCCN)c2-c2ccc(OC)cc2)cc1	950	100	3500	51	3.7												
CCCCC/C=C\C/C=C\C/C=C\C/C=C\CCCC(=O)Nc1ccc(-c2ccc(NC(=O)Cc3onc(-c4ccc(OC)cc4)c3-c3ccc(OC)cc3)cc2)cc1	17000	50	90	60	0.005	760	48	14.6	0.14	94	84	Non-Toxic	Non-Toxic	Non-Toxic	Non-Toxic	Non-Toxic	Non-Toxic
CCCCC/C=C\C/C=C\C/C=C\C/C=C\CCCC(=O)NCCCCNC(=O)Cc1onc(-c2ccc(OC)cc2)c1-c1ccc(OC)cc1		57	800	61	0.05												
COc1ccc(-c2noc(CC(=O)Nc3ccc(NC(=O)Cc4onc(-c5ccc(OC)cc5)c4-c4ccc(OC)cc4)cc3)c2-c2ccc(OC)cc2)cc1	150	85	> 50000		> 333	910	47.5	15.5	0	98	97	Non-Toxic	Non-Toxic	Non-Toxic	Non-Toxic	Non-Toxic	Non-Toxic
COc1ccc(-c2noc(CC(=O)NCCCCCCNC(=O)Cc3onc(-c4ccc(OC)cc4)c3-c3ccc(OC)cc3)c2-c2ccc(OC)cc2)cc1	9000	50	> 50000		> 5.5												
COc1ccc(-c2noc(CC(=O)NCCCCNC(=O)Cc3onc(-c4ccc(OC)cc4)c3-c3ccc(OC)cc3)c2-c2ccc(OC)cc2)cc1	5500	74	> 50000		> 9												
COc1ccc(-c2noc(CC(=O)Nc3ccc(N)cc3)c2-c2ccc(OC)cc2)cc1	24000	74	500	79	0.02												
CCCCC/C=C\C/C=C\C/C=C\C/C=C\CCCC(=O)Nc1ccc(NC(=O)Cc2onc(-c3ccc(OC)cc3)c2-c2ccc(OC)cc2)cc1	50	66	> 50000			610	55.6	15.3	0	93	79						
COc1ccc(-c2noc(CC(=O)NCCCCCCCCCCCCNC(=O)Cc3onc(-c4ccc(OC)cc4)c3-c3ccc(OC)cc3)c2-c2ccc(OC)cc2)cc1	7100	40	> 50000		> 7												
COc1ccc(-c2noc(CC(=O)NCc3ccc(CNC(=O)Cc4onc(-c5ccc(OC)cc5)c4-c4ccc(OC)cc4)cc3)c2-c2ccc(OC)cc2)cc1	> 50000		> 50000														
